Measured values taken from ChEMBL document CHEMBL1153746, “Mansouramycins A-D, cytotoxic isoquinolinequinones from a marine streptomycete” (J Nat Prod, 2009).
pIC50: −log10 of the molar value.

Key:
Assay type in all cases: functional, cell-based
[1] = Cytotoxicity against human 526L cells after 4 days by propidium iodide assay; details: 96 h
Outline: (§1)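 Monolayer cell proliferation assay across a panel of up to 36 human tumour lines covering 14 solid tumour types. Lines came either from patient tumours grown as subcutaneous xenografts in NMRI nu/nu mice or from culture collections (ATCC, NCI, DSMZ). Potency is given as IC50.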

[2] = Cytotoxicity against human 394NL cells after 4 days by propidium iodide assay; details: 96 h; outline: as §1
[3] = Cytotoxicity against human GXF251L cells after 4 days by propidium iodide assay; details: GXF 251L, 96 h; outline: as §1
[4] = Cytotoxicity against human 514L cells after 4 days by propidium iodide assay; details: 96 h; outline: as §1
[5] = Cytotoxicity against human LXFL 529L cells after 4 days by propidium iodide assay; details: 96 h; outline: as §1
[6] = Cytotoxicity against human UXF 1138L cells after 4 days by propidium iodide assay; details: 96 h; outline: as §1
OVCAR-3 = test: Cytotoxicity against human OVCAR-3 cells after 4 days by propidium iodide assay; details: OVCAR-3, 96 h; outline: as §1
NCI-H460 = test: Cytotoxicity against human H460 cells after 4 days by propidium iodide assay; details: NCI-H460, 96 h; outline: as §1
[7] = Cytotoxicity against human BXF T24 cells after 4 days by propidium iodide assay; details: T-24, 96 h; outline: as §1
[8] = Cytotoxicity against human 1619L cells after 4 days by propidium iodide assay; details: 96 h; outline: as §1
[9] = Cytotoxicity against human 1657L cells after 4 days by propidium iodide assay; details: 96 h; outline: as §1
[10] = Cytotoxicity against human 899L cells after 4 days by propidium iodide assay; details: 96 h; outline: as §1
[11] = Cytotoxicity against human 629L cells after 4 days by propidium iodide assay; details: 96 h; outline: as §1
[12] = Cytotoxicity against human MAXF 401NL cells after 4 days by propidium iodide assay; details: 96 h; outline: as §1
[13] = Cytotoxicity against human 520L cells after 4 days by propidium iodide assay; details: 96 h; outline: as §1
[14] = Cytotoxicity against human 1752L cells after 4 days by propidium iodide assay; details: 96 h; outline: as §1
[15] = Cytotoxicity against human 289L cells after 4 days by propidium iodide assay; details: 96 h; outline: as §1
SF-268 = test: Cytotoxicity against human SF268 cells after 4 days by propidium iodide assay; details: SF-268, 96 h; outline: as §1
HCT-116 = test: Cytotoxicity against human HCT116 cells after 4 days by propidium iodide assay; details: HCT-116, 96 h; outline: as §1
[16] = Cytotoxicity against human 1781L cells after 4 days by propidium iodide assay; details: 96 h; outline: as §1
HT-29 = test: Cytotoxicity against human HT-29 cells after 4 days by propidium iodide assay; details: HT-29, 96 h; outline: as §1
MCF7 = test: Cytotoxicity against human MCF7 cells after 4 days by propidium iodide assay; details: MCF7, 96 h; outline: as §1
DU-145 = test: Cytotoxicity against human DU145 cells after 4 days by propidium iodide assay; details: DU-145, 96 h; outline: as §1
CWR22R = test: Cytotoxicity against human 22Rv1 cells after 4 days by propidium iodide assay; details: 22Rv1, 96 h; outline: as §1
[17] = Cytotoxicity against human 393NL cells after 4 days by propidium iodide assay; details: 96 h; outline: as §1
LNCaP = test: Cytotoxicity against human LNCAP cells after 4 days by propidium iodide assay; details: 96 h; outline: as §1
PANC-1 = test: Cytotoxicity against human PANC1 cells after 4 days by propidium iodide assay; details: PANC-1, 96 h; outline: as §1
[18] = Cytotoxicity against human 498NL cells after 4 days by propidium iodide assay; details: 96 h; outline: as §1
[19] = Cytotoxicity against human RXF 486L cells after 4 days by propidium iodide assay; details: 96 h; outline: as §1
[20] = Cytotoxicity against human 1218L cells after 4 days by propidium iodide assay; details: 96 h; outline: as §1
[21] = Cytotoxicity against human 276L cells after 4 days by propidium iodide assay; details: 96 h; outline: as §1
[22] = Cytotoxicity against human MEXF 462NL cells after 4 days by propidium iodide assay; details: 96 h; outline: as §1
[23] = Cytotoxicity against human 536L cells after 4 days by propidium iodide assay; details: 96 h; outline: as §1
[24] = Cytotoxicity against human PC3M cells after 4 days by propidium iodide assay; details: PC-3M, 96 h; outline: as §1
[25] = Cytotoxicity against human 1121L cells after 4 days by propidium iodide assay; details: 96 h; outline: as §1
[26] = Cytotoxicity against human RXF 944L cells after 4 days by propidium iodide assay; details: 96 h; outline: as §1
[27] = Cytotoxicity against human LXFA 526 cells after 7 to 20 days by clonogenic assay
Outline: (§2)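 Colony formation assay for clonogenicity. Cell suspensions were prepared from patient-derived human tumour xenografts, kept by serial subcutaneous passage in NMRI nu/nu mice. Cells were embedded and incubated in culture medium containing soft agar. Potency is given as IC50.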

[28] = Cytotoxicity against human 1322 cells after 7 to 20 days by clonogenic assay; outline: as §2
[29] = Cytotoxicity against human NSB008 cells after 7 to 20 days by clonogenic assay
Outline: (§3)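 Colony formation assay on hematopoietic stem cells from cord blood, used as nonmalignant tissue. Cells were embedded and incubated in culture medium containing methyl cellulose. Potency is given as IC50.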

[30] = Cytotoxicity against human 1218 cells after 7 to 20 days by clonogenic assay; outline: as §2
[31] = Cytotoxicity against human 514 cells after 7 to 20 days by clonogenic assay; outline: as §2
[32] = Cytotoxicity against human NSB005 cells after 7 to 20 days by clonogenic assay; outline: as §3
[33] = Cytotoxicity against human 401 cells after 7 to 20 days by clonogenic assay; outline: as §2
[34] = Cytotoxicity against human 899 cells after 7 to 20 days by clonogenic assay; outline: as §2
[35] = Cytotoxicity against human 276 cells after 7 to 20 days by clonogenic assay; outline: as §2
[36] = Cytotoxicity against human LXFA 629L cells after 7 to 20 days by clonogenic assay; outline: as §2
[37] = Cytotoxicity against human RXF631 cells after 7 to 20 days by clonogenic assay; details: RXF 631; outline: as §2
[38] = Cytotoxicity against human 575 cells after 7 to 20 days by clonogenic assay; outline: as §2
[39] = Cytotoxicity against human 243 cells after 7 to 20 days by clonogenic assay; outline: as §2
[40] = in the assay text read “MTT assay” for “propidium iodide assay”

Question: Which results are given for `CNC1=CC(=O)c2cc(C(=O)OC)ncc2C1=O`?
Answer: pIC50 [1]: 6.96; pIC50 [2]: 6.97; pIC50 [3]: 6.78; pIC50 [4]: 7.92; pIC50 [5]: 7.05; pIC50 [6]: 7.92; pIC50 (OVCAR-3): 7.92; pIC50 (NCI-H460): 6.87; pIC50 [7]: 8.10; pIC50 [8]: 7.35; pIC50 [9]: 7.21; pIC50 [10]: 6.87; pIC50 [11]: 7.80; pIC50 [12]: 6.71; pIC50 [13]: 7.92; pIC50 [14]: 6.89; pIC50 [15]: 6.89; pIC50 (SF-268): 8.10; pIC50 (HCT-116): 6.94; pIC50 [16]: 6.94; pIC50 (HT-29): 6.84; pIC50 (MCF7): 7.92; pIC50 (DU-145): 6.00; pIC50 (CWR22R): 6.17; pIC50 [17]: 6.91; pIC50 (LNCaP): 5.84; pIC50 (PANC-1): 6.26; pIC50 [18]: 6.89; pIC50 [19]: 5.78; pIC50 [20]: 6.87; pIC50 [21]: 8.10; pIC50 [22]: 6.75; pIC50 [23]: 6.84; pIC50 [24]: 6.67; pIC50 [25]: 6.82; pIC50 [26]: 7.70

Question: With `CNC1=CC(=O)c2cc(C)ncc2C1=O` as the molecule, how does the pIC50 [1] read?
Answer: 4.97

Question: What about the pIC50 [27] of the same molecule?
Answer: 5.37

Question: And the pIC50 [2]?
Answer: 5.24

Question: What about the pIC50 [3] of the same molecule?
Answer: 5.44

Question: And the pIC50 [28]?
Answer: 5.08

Question: What about the pIC50 [4] of the same molecule?
Answer: 5.69

Question: And the pIC50 [5]?
Answer: 5.31

Question: And the pIC50 [29]?
Answer: 5.34

Question: And the pIC50 [6, 40]?
Answer: 5.65

Question: What about the pIC50 (OVCAR-3; [40]) of the same molecule?
Answer: 5.12

Question: And the pIC50 [30]?
Answer: 5.36

Question: What about the pIC50 (NCI-H460) of the same molecule?
Answer: 5.41

Question: What about the pIC50 [7] of the same molecule?
Answer: 6.21

Question: What about the pIC50 [8, 40] of the same molecule?
Answer: 5.40

Question: And the pIC50 [9, 40]?
Answer: 5.31

Question: What about the pIC50 [10, 40] of the same molecule?
Answer: 5.18

Question: What about the pIC50 [11] of the same molecule?
Answer: 5.93

Question: What about the pIC50 [12] of the same molecule?
Answer: 4.76

Question: And the pIC50 [13, 40]?
Answer: 6.62

Question: What about the pIC50 [14] of the same molecule?
Answer: 5.22

Question: What about the pIC50 [31] of the same molecule?
Answer: 7.30

Question: What about the pIC50 [15] of the same molecule?
Answer: 5.52

Question: What about the pIC50 [32] of the same molecule?
Answer: 5.34

Question: And the pIC50 (SF-268)?
Answer: 5.74

Question: What about the pIC50 (HCT-116) of the same molecule?
Answer: 5.44

Question: What about the pIC50 [16] of the same molecule?
Answer: 5.00

Question: And the pIC50 [33]?
Answer: 5.41

Question: What about the pIC50 [34] of the same molecule?
Answer: 5.27

Question: And the pIC50 [35]?
Answer: 6.48

Question: And the pIC50 (HT-29)?
Answer: 5.70

Question: What about the pIC50 (MCF7) of the same molecule?
Answer: 5.95

Question: And the pIC50 (DU-145)?
Answer: 6.47

Question: What about the pIC50 (CWR22R) of the same molecule?
Answer: 5.33

Question: And the pIC50 [17]?
Answer: 5.38

Question: What about the pIC50 (LNCaP) of the same molecule?
Answer: 5.20

Question: What about the pIC50 [36] of the same molecule?
Answer: 5.79

Question: And the pIC50 (PANC-1)?
Answer: 5.42

Question: And the pIC50 [18]?
Answer: 5.28

Question: What about the pIC50 [19] of the same molecule?
Answer: 4.30

Question: What about the pIC50 [37] of the same molecule?
Answer: 5.11

Question: And the pIC50 [20]?
Answer: 4.99

Question: And the pIC50 [21]?
Answer: 6.46

Question: And the pIC50 [22]?
Answer: 4.72

Question: What about the pIC50 [23] of the same molecule?
Answer: 6.42

Question: What about the pIC50 [38] of the same molecule?
Answer: 5.08

Question: What about the pIC50 [24] of the same molecule?
Answer: 5.22

Question: And the pIC50 [25]?
Answer: 5.18

Question: What about the pIC50 [39] of the same molecule?
Answer: 4.99

Question: And the pIC50 [26]?
Answer: 5.27
